From ChEMBL document CHEMBL1131242, “6beta-Acetoxynortropane: a potent muscarinic agonist with apparent selectivity toward M2-receptors” (J Med Chem, 1998)
Where a chain is given by its changes, count along the chain named.

Tests used:
[1] = biological target: T1, Muscarinic acetylcholine receptor M1 (Homo sapiens, UniProt P11229); test: Inhibition of binding of [3H]quinuclidinyl benzilate to muscarinic receptors in membranes of CHO cells transfected with Muscarinic acetylcholine receptor M1; assay type: cell membranes
T1 sequence (P11229 whole entry): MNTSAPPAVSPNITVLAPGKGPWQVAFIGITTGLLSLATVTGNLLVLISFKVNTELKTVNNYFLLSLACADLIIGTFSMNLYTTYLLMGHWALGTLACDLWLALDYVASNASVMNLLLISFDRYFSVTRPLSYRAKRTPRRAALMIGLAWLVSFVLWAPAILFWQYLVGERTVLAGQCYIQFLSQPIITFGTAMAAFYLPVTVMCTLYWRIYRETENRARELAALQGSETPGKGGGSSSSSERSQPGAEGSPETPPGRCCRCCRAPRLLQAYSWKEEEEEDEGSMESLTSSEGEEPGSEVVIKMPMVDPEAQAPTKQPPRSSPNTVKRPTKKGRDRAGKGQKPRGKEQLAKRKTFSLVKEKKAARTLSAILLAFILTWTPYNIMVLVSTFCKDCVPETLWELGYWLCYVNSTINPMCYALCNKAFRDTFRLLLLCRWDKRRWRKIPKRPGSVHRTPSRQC
In short: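 Membranes from CHO cells expressing human M1 receptor, harvested at 80-100% confluence. Competition against 0.2 nM [3H]quinuclidinyl benzilate in 25 mM sodium phosphate pH 7.4 with 5 mM MgCl2; 30 min at 37 °C, triplicate. Nonspecific binding with 10 μM atropine. Filtration and scintillation counting.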

[2] = biological target: T2, Muscarinic acetylcholine receptor M1 (Rattus norvegicus, UniProt P08482); test: Inhibition of binding of [3H]quinuclidinyl benzilate to Muscarinic acetylcholine receptor M1 in rat cerebral cortical membranes at 100 uM concentration; assay type: cell membranes, Membrane
T2 sequence (P08482 whole entry): T1 sequence (P11229 whole entry) with A5V, T254S, P309S, R320K, A337G, I413V
In short: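 Rat cortical membranes with 0.2 nM [3H]quinuclidinyl benzilate in HEPES pH 7.4 with 10 mM MgCl2 and 100 mM NaCl, 30 min at 37 °C, triplicate. Atropine 1 µM defined nonspecific binding. Percent inhibition was read at 100 µM test agent; mean ± SEM, n = 4.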

[3] = biological target: T2, Muscarinic acetylcholine receptor M1; test: The compound was evaluated for inhibition of binding of [3H]quinuclidinyl benzilate to Muscarinic acetylcholine receptor M1 in Rat Cerebral Cortical Membranes
In short: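 Rat cerebral cortex membranes were homogenised in 50 mM Tris-HCl pH 7.4 and diluted in HEPES binding buffer. They were incubated with 0.2 nM [3H]quinuclidinyl benzilate in 20 mM HEPES pH 7.4 with 10 mM MgCl2 and 100 mM NaCl for 30 min at 37 °C, in triplicate. Nonspecific binding used 1 µM atropine. Filtration was followed by scintillation counting.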

[4] = biological target: T3, Muscarinic acetylcholine receptor M2 (Homo sapiens, UniProt P08172); test: Inhibitory activity against [3H]quinuclidinyl Benzilate binding to Muscarinic acetylcholine receptor M2 in the presence of GTP
T3 sequence (P08172 whole entry): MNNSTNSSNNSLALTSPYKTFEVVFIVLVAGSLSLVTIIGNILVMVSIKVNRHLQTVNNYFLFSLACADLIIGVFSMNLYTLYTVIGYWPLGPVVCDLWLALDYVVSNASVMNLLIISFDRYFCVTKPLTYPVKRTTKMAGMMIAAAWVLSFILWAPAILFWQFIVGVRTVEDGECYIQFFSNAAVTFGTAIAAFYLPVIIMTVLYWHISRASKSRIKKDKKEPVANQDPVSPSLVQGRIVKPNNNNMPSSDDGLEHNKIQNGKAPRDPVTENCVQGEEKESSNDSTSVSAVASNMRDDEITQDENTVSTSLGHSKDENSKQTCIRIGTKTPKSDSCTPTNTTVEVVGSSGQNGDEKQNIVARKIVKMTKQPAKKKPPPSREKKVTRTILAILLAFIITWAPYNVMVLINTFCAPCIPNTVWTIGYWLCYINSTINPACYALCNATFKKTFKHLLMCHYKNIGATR
In short: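 Membranes from CHO cells expressing human M2 receptor. Competition against 0.1 nM [3H]quinuclidinyl benzilate in 25 mM sodium phosphate pH 7.4, 5 mM MgCl2, without or with 10 μM GTP; 30 min at 37 °C, triplicate. Nonspecific binding with 1 μM atropine. Filtration, scintillation counting.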

[5] = biological target: Muscarinic acetylcholine receptor M4 (Homo sapiens) (UniProt P08173); test: Inhibition of binding of [3H]quinuclidinyl benzilate to Muscarinic acetylcholine receptor M4 in membranes of transfected CHO cells
[6] = biological target: Muscarinic acetylcholine receptor M4 (Homo sapiens) (UniProt P08173); test: Inhibitory activity against [3H]-cyclic AMP accumulation in CHO transfected cells mediated by Muscarinic acetylcholine receptor M4
[7] = biological target: Muscarinic acetylcholine receptor M1 (Homo sapiens) (UniProt P11229); test: Inhibitory activity against stimulation of [3H]inositol monophosphate accumulation in [3H]inositol-labelled CHO transfected cells mediated by Muscarinic acetylcholine receptor M1

**Q.** For CC(=O)OC1CC2CCCC1N2 (configuration not stated), which Ki [1] is on record?
**A.** 21000 nM

**Q.** And the Ki [2]?
**A.** 22000 nM

**Q.** What about the Ki [3] of the same molecule?
**A.** 22000 nM

**Q.** And the IC50 [4]?
**A.** 120 nM

**Q.** What about the Ki [5] of the same molecule?
**A.** 33 nM

**Q.** What about the IC50 [6] of the same molecule?
**A.** 11 nM (agonist)

**Q.** What about the EC50 [7] of the same molecule?
**A.** 23 nM
